We go through six molecules from ChEMBL document CHEMBL1151195, “New isoprenylated flavones, artochamins A--E, and cytotoxic principles from Artocarpus chama” (2004).

One test deals with MDA-MB-231. Nature of the test: Cytotoxicity against human MDA-MB-231 cells. As to conditions: read-out: ED50 (the source's name). It counts as functional. An outline of the steps:
(§1)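 Growth inhibition in cultured human tumor cell lines. Compound stocks were made in DMSO and held at -70 °C, then diluted into culture medium to a final DMSO level of ≤1% (v/v).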

The subject of another test is KB. The test is described as follows: Cytotoxicity against human KB cells. It counts as functional. As to conditions: read-out: ED50 (the source's name). An outline of the steps:
as §1

The subject of a further test is PC-3. The test is described as follows: Cytotoxicity against human PC3 cells. It counts as functional. As to conditions: read-out: ED50 (the source's name). The procedure, abridged: as §1
In a further test the test system is HCT-8. The test is described as follows: Cytotoxicity against human HCT8 cells. The class given is functional. As to conditions: read-out: ED50 (the source's name). An outline of the steps:
as §1

The subject of a further test is CAKI-1. The test is described as follows: Cytotoxicity against human Caki1 cells. As to conditions: read-out: ED50 (the source's name). It counts as functional. An outline of the steps:
as §1

A short description of test [1]: Cytotoxicity against human U87MG cells. The class given is functional, U-87MG ATCC. As to conditions: U-87 MG, read-out: ED50 (the source's name). An outline of the steps:
as §1

For the next test, the system named is MCF7. The test is described as follows: Cytotoxicity against human MCF7 cells. It counts as functional. As to conditions: read-out: ED50 (the source's name). An outline of the steps: as §1
Test [2] in a line: Cytotoxicity against human KBVIN cells. As to conditions: read-out: ED50 (the source's name). It counts as functional. The procedure, abridged:
as §1

The next test concerns A549. Nature of the test: Cytotoxicity against human A549 cells. It counts as functional. As to conditions: read-out: ED50 (the source's name). An outline of the steps: as §1
The test system of the next test is 1A9. Nature of the test: Cytotoxicity against human 1A9 cells. The class given is functional. As to conditions: read-out: ED50 (the source's name). An outline of the steps: as §1
A further test has as its system SK-MEL-2. The test is described as follows: Cytotoxicity against human SK-MEL-2 cells. As to conditions: read-out: ED50 (the source's name). The class given is functional. The procedure, abridged:
as §1

≈ marks a conversion by molar mass, not a printed value. Some results are limits rather than exact numbers.

Take `CC1(C)C=Cc2c(cc(O)c3c(=O)cc(-c4ccc(O)c(O)c4)oc23)O1` [ARTOCHAMIN C]: the EC50 in the test with MDA-MB-231 worked out at 6.2 µg/mL (≈ 17.6 µM); in the test with KB, 3.4 µg/mL (≈ 9.65 µM); with PC-3, 4.2 µg/mL (≈ 11.9 µM); with HCT-8, 2.3 µg/mL (≈ 6.53 µM); in the test on CAKI-1, 5.3 µg/mL (≈ 15 µM); in test [1] it was 7.2 µg/mL (≈ 20.4 µM). The EC50 with MCF7 was 2.2 µg/mL (≈ 6.24 µM); in test [2] it was 3.4 µg/mL (≈ 9.65 µM); in the test with A549 it was 3 µg/mL (≈ 8.51 µM); in the test on 1A9 it was 2 µg/mL (≈ 5.68 µM); in the test with SK-MEL-2 it was 2.3 µg/mL (≈ 6.53 µM).
Regarding `CC(C)=CCc1c(-c2cc(O)c(O)cc2O)oc2c3c(cc(O)c2c1=O)OC(C)(C)C=C3` [ARTONIN E], the EC50 with MDA-MB-231 stood at 3 µg/mL (≈ 6.87 µM); with KB it was 6.5 µg/mL (≈ 14.9 µM); with PC-3, 6.9 µg/mL (≈ 15.8 µM); in the test with HCT-8, 3.3 µg/mL (≈ 7.56 µM); in the test with CAKI-1 it was 9.7 µg/mL (≈ 22.2 µM); in test [1], 6.4 µg/mL (≈ 14.7 µM). The EC50 is 2.2 µg/mL (≈ 5.04 µM) with MCF7; above 10 µg/mL in test [2]; 8.5 µg/mL (≈ 19.5 µM) with A549; below 1.25 µg/mL in the test on 1A9; 4.3 µg/mL (≈ 9.85 µM) with SK-MEL-2.
As to `CC1(C)C=Cc2c(cc(O)c3c(=O)c4c(oc23)-c2c(O)cc(O)c3c2C(C4)C(C)(C)O3)O1` (centres undefined) [CYCLOARTOBILOXANTHONE], the EC50 was determined as 7.7 µg/mL (≈ 17.7 µM) with MCF7 and 7.2 µg/mL (≈ 16.6 µM) in the test with A549.
Consider `COc1ccc2c(c1)OC(C=C(C)C)c1c-2oc2cc(O)c(/C=C/C(C)C)c(O)c2c1=O` (centres undefined) [CYCLOARTOCARPIN A], for which the values for the EC50 in the test with MCF7 and in the test on A549 were 6 µg/mL (≈ 13.8 µM) and 6.6 µg/mL (≈ 15.2 µM), respectively.
On to `COc1cc2oc(-c3ccc(O)cc3O)c(CC=C(C)C)c(=O)c2c(O)c1/C=C/C(C)C` [ARTOCARPIN], for which the EC50 is 3.8 µg/mL (≈ 8.71 µM) with MDA-MB-231; 3.2 µg/mL (≈ 7.33 µM) in the test with KB; 4.1 µg/mL (≈ 9.39 µM) with PC-3; 3.8 µg/mL (≈ 8.71 µM) in the test with HCT-8; 4.9 µg/mL (≈ 11.2 µM) in the test with CAKI-1; 3.7 µg/mL (≈ 8.48 µM) in test [1]. Moreover, the EC50 was 3.3 µg/mL (≈ 7.56 µM) in the test with MCF7; 3.6 µg/mL (≈ 8.25 µM) in [2]; 3.3 µg/mL (≈ 7.56 µM) with A549; 3.4 µg/mL (≈ 7.79 µM) in the test on 1A9; 5.4 µg/mL (≈ 12.4 µM) in the test with SK-MEL-2.
For the molecule `CC(C)=CCc1c2c(c(O)c3c(=O)c4c(oc13)-c1c(O)cc(O)c3c1C(C4)C(C)(C)O3)C=CC(C)(C)O2` (centres undefined) [ARTONIN A], the EC50 with MCF7 was 6.7 µg/mL (≈ 13.3 µM); in the test on A549, 6.1 µg/mL (≈ 12.1 µM).
